Measured values from ChEMBL document CHEMBL1125383, “Benzazepinone calcium channel blockers. 4. Structure-activity overview and intracellular binding site” (J Med Chem, 1992).

Columns and labels:
[1] = biological target: T1, Voltage-gated L-type calcium channel (Rattus norvegicus, UniProt P22002+Q02485+P27732); experiment: Percentage decrease in blood pressure at a dose of 135 uM/kg for 0-6 h in spontaneously hypertensive rats.; format: functional, tissue-based
In short: (§1)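 Spontaneously hypertensive rats, n = 5, given 135 µmol/kg orally; systolic pressure recorded directly; maximum percent fall from predrug control noted within 0-6, 6-12 and 12-18 h windows after dosing; mean of five rats.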

[2] = biological target: T1, Voltage-gated L-type calcium channel; experiment: Percentage decrease in blood pressure at a dose of 135 uM/kg for 6-12 hr in spontaneously hypertensive rats.; format: functional, tissue-based; in short: as §1
[3] = biological target: T1, Voltage-gated L-type calcium channel; experiment: Percentage decrease in blood pressure at a dose of 270 umol/kg for 12-18 h in spontaneously hypertensive rats.; format: functional, tissue-based
In short: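 Spontaneously hypertensive rats, n = 5, dosed orally at 270 µmol/kg; systolic pressure recorded directly; maximum percent fall from predrug control within the 12-18 h window after dosing; mean of five rats.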

[4] = Partition coefficient (logP); format: physicochemical; conditions: octanol/water
[5] = Concentration required to cause 50% relaxation of maximal contraction in circumferential rabbit aorta strips in response to KCl (100 mM); format: functional, tissue-based, Oryctolagus cuniculus; conditions: Oryctolagus cuniculus, Aorta
[6] = biological target: T1, Voltage-gated L-type calcium channel; experiment: Percentage decrease in blood pressure at a dose of 135 uM/kg for 12-18 hr in spontaneously hypertensive rats.; format: functional, tissue-based; in short: as §1
[7] = biological target: T1, Voltage-gated L-type calcium channel; experiment: Percentage decrease in blood pressure at a dose of 135 uM/kg for 0-6 hr in spontaneously hypertensive rats.; format: functional, tissue-based; in short: as §1

Row | SMILES | Decrease in blood pressure [1] | Decrease in blood pressure [2] | Decrease in blood pressure [3] | logP [4] | IC50 [5] | Decrease in blood pressure [6] | Decrease in blood pressure [7]
1 | COc1ccc([C@@H]2Cc3cc(Cl)ccc3N(CCN(C)C)C(=O)[C@@H]2OC(C)=O)cc1 | 13% | 14% | 18% | 2.2 |  |  | 
2 | COc1ccc([C@@H]2Cc3c(C(N)=O)cccc3N(CCN(C)C)C(=O)[C@@H]2OC(C)=O)cc1 | 13% | 12% |  | -1 | > 30 µM | 12% | 
3 | COc1ccc([C@@H]2Cc3cc(SC(C)(C)C)ccc3N(CCN(C)C)C(=O)[C@@H]2OC(C)=O)cc1 | 10% | 11% |  | 3.6 | 9 µM | 14% | 
4 | COc1ccc([C@@H]2Cc3c(OC)cccc3N(CCN(C)C)C(=O)[C@@H]2C)cc1 | 7% | 10% |  | 2.6 | 0.42 µM | 8% | 
5 | COc1ccc([C@@H]2Cc3cc(C(F)(F)F)ccc3N(CCN(C)C)C(=O)[C@@H]2SC(C)=O)cc1 | 13% | 18% |  | 3.4 | 0.068 µM | 23% | 
6 | COc1ccc([C@@H]2Cc3cc(OCc4ccccc4)ccc3N(CCN(C)C)C(=O)[C@@H]2OC(C)=O)cc1 | 8% | 10% |  | 3.4 | 0.73 µM | 11% | 
7 | COc1ccc([C@@H]2Cc3c(C(=O)O)cccc3N(CCN(C)C)C(=O)[C@@H]2OC(C)=O)cc1 | 8% | 9% |  | -4.1 | > 30 µM | 10% | 
8 | COc1ccc([C@@H]2Cc3c(cccc3[N+](=O)[O-])N(CCN(C)C)C(=O)[C@@H]2OC(C)=O)cc1 | 16% | 12% |  | 1.7 | 0.37 µM | 14% | 
9 | CNC(=O)Oc1ccc2c(c1)C[C@@H](c1ccc(OC)cc1)[C@@H](OC(C)=O)C(=O)N2CCN(C)C | 7% | 10% |  | 0.31 | 0.31 µM | 12% | 
10 | COc1ccc([C@@H]2Cc3cc(SC)ccc3N(CCN(C)C)C(=O)[C@@H]2OC(C)=O)cc1 | 19% | 20% |  | 2 | 0.6 µM | 21% | 
11 | COc1ccc([C@@H]2Cc3cc(OC(=O)C(C)(C)C)ccc3N(CCN(C)C)C(=O)[C@@H]2OC(C)=O)cc1 | 13% | 14% |  | 2.9 | 5.2 µM | 16% | 
12 | C=CC[C@H]1C(=O)N(CCN(C)C)c2cccc(C(F)(F)F)c2C[C@H]1c1ccc(OC)cc1 | 24% |  |  | 4.6 | 0.1 µM | 29% | 
13 | COc1ccc([C@H]2CC(=O)N(CCN(C)C)c3cccc(C(F)(F)F)c3C2)cc1 | 2% | 3% |  | 3.1 | 1.1 µM | 3% | 
14 | COc1ccc([C@@H]2Cc3c(C#N)cccc3N(CCN(C)C)C(=O)[C@@H]2OC(C)=O)cc1 | 9% | 7% |  | 1.3 | 0.12 µM | 9% | 
15 | COc1ccc([C@@H]2Cc3c(ccc(Br)c3OC)N(CCN(C)C)C(=O)[C@@H]2C)cc1 | 9% | 12% |  | 3.4 | 0.085 µM | 14% | 
16 | COc1ccc([C@@H]2Cc3c(C)cccc3N(CCN(C)C)C(=O)[C@@H]2OC(C)=O)cc1 | 6% | 10% |  | 1.7 | 2.5 µM | 12% | 
17 | COc1ccc([C@@H]2Cc3ccccc3N(CCN(C)C)C(=O)[C@@H]2C)cc1 | 6% | 4% |  | 2.5 | 1.1 µM | 8% | 
18 | COc1ccc([C@@H]2Cc3c(cccc3C(F)(F)F)N(CCN(C)C)C(=O)[C@@H]2Cc2ccccc2)cc1 | 14% | 8% |  | 5.2 | 0.79 µM | 6% | 
19 | COc1ccc([C@@H]2Cc3cc(C(F)(F)F)ccc3N(CCN(C)C)C(=O)[C@@H]2OC(C)=O)cc1 | 19% | 19% |  | 2.8 | 1.9 µM | 18% | 
20 | COc1ccc([C@@H]2Cc3c(C(=O)OCc4ccccc4)cccc3N(CCN(C)C)C(=O)[C@@H]2OC(C)=O)cc1 | 4% | 8% |  | 3.3 | 3.5 µM | 8% | 
21 | COc1ccc([C@@H]2Cc3c(cccc3C(F)(F)F)N(CCN(C)C(C)=O)C(=O)[C@@H]2OC(C)=O)cc1 |  | 1% |  |  | 4.5 µM | 5% | 2%
22 | COc1ccc([C@@H]2Cc3c(ccc(Br)c3OC)N(CCN(C)C)C(=O)[C@@H]2OC(C)=O)cc1 | 18% | 12% |  | 2.4 | 0.58 µM | 11% | 
23 | COc1ccc([C@@H]2Cc3cc(OC(F)F)ccc3N(CCN(C)C)C(=O)[C@@H]2OC(C)=O)cc1 | 12% | 13% |  | 1.8 | 0.96 µM | 16% | 
24 | COc1ccc([C@@H]2Cc3cc(Sc4ccccc4)ccc3N(CCN(C)C)C(=O)[C@@H]2OC(C)=O)cc1 | 15% | 17% |  | 3.8 | 0.69 µM | 19% | 
25 | COc1ccc([C@@H]2Cc3ccccc3N(CCN(C)C)C(=O)[C@@H]2OC(C)=O)cc1 | 8% | 8% |  | 1.2 |  | 13% | 
26 | CCC[C@H]1C(=O)N(CCN(C)C)c2cccc(C(F)(F)F)c2C[C@H]1c1ccc(OC)cc1 | 14% | 19% |  | 4.9 | 0.95 µM | 24% | 
27 | COc1ccc([C@@H]2Cc3cc(Oc4ccccc4)ccc3N(CCN(C)C)C(=O)[C@@H]2OC(C)=O)cc1 | 16% | 12% |  | 3.1 | 0.44 µM | 16% | 
28 | COc1ccc([C@@H]2Cc3cc(C(F)(F)F)ccc3N(CCN(C)C)C(=O)[C@@H]2NC(C)=O)cc1 | 12% | 12% |  | 1.6 | 9.2 µM | 10% | 
29 | CC[C@H]1C(=O)N(CCN(C)C)c2cccc(C(F)(F)F)c2C[C@H]1c1ccc(OC)cc1 | 21% | 19% |  | 4.3 | 0.012 µM | 15% | 
